The source made the active and inactive calls. No cut-off for these calls is given here.
Columns and labels:
[1] = molecular target: T1, Histone deacetylase 8 (Homo sapiens) (UniProt Q9BY41); assay: Inhibition of HDAC8 (unknown origin)
T1 sequence (whole entry): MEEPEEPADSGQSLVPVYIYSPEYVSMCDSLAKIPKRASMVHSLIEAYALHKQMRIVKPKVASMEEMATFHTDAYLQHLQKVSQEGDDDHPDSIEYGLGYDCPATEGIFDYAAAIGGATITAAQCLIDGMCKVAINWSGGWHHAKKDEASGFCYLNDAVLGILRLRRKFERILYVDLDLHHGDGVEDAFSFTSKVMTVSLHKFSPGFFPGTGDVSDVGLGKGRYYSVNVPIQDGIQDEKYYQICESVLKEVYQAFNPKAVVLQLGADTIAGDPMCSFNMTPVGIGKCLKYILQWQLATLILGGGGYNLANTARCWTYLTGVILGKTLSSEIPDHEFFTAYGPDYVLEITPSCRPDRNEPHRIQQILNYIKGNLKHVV

[2] = molecular target: Histone deacetylase 4 (Homo sapiens) (UniProt P56524); assay: Inhibition of HDAC4 (unknown origin)
Histone deacetylase 4 (Homo sapiens), sequence (P56524 whole entry): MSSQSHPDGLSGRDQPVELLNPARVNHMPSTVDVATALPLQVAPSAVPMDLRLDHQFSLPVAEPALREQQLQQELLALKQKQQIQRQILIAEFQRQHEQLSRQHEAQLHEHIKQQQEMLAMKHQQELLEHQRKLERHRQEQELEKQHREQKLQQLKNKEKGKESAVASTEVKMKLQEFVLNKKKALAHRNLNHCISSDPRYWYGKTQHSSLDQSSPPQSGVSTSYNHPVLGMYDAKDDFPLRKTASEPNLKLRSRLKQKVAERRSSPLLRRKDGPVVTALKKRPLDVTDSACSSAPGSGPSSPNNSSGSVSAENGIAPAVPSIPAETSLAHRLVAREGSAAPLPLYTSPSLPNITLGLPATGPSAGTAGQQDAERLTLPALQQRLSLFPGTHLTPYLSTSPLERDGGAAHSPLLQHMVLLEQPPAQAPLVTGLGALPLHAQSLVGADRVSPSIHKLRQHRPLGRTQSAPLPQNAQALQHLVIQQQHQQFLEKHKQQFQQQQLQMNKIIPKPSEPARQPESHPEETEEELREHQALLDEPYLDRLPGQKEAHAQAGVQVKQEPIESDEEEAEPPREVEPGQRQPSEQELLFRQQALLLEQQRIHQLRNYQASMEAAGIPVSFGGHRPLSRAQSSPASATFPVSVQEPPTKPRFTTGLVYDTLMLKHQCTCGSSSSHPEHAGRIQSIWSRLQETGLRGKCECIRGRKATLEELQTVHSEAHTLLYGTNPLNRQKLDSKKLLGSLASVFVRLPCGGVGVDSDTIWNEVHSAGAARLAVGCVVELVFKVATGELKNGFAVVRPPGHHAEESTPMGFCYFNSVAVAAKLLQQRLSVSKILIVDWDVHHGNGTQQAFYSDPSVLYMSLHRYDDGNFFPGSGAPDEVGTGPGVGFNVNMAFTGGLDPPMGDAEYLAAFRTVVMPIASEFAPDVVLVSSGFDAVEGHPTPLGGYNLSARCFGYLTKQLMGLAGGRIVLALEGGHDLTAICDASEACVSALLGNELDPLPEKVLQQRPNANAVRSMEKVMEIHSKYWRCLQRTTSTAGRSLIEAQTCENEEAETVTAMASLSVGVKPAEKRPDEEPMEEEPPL

[3] = molecular target: T2, NAD-dependent protein deacetylase sirtuin-1 (Homo sapiens) (UniProt Q96EB6); assay: Inhibition of His-tagged human recombinant SIRT1 expressed in Escherichia coli at 20 uM using Cbz-Lys(Ac)-AMC as substrate by fluorescence assay
T2 sequence (whole entry): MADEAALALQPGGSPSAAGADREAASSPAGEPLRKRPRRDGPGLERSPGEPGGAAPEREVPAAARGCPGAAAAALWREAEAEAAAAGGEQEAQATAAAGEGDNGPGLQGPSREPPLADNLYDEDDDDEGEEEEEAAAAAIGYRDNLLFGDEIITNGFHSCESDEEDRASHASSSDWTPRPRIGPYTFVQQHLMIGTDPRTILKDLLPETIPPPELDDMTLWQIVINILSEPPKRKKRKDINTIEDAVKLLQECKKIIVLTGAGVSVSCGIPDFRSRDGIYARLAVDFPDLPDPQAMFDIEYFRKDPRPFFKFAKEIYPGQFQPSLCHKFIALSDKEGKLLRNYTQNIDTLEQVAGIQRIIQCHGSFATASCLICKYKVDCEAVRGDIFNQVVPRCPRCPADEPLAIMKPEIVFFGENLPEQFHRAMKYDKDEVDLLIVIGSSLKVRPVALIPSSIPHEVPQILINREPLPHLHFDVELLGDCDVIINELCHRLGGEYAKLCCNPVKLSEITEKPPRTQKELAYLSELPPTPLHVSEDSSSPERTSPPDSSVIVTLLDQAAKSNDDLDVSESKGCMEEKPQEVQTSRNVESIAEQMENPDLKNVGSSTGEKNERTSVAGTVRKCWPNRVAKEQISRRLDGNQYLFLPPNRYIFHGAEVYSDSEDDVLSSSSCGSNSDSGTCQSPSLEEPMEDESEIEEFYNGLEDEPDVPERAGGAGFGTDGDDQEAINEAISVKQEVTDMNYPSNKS
Outline: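 Fluorescence deacetylase assay with in-house Cbz-Lys(Ac)-AMC substrate. Values are means of three experiments on racemic material. Single-point lines were tested at 20 µM, and less than 20% inhibition was scored as no inhibition.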

[4] = molecular target: T3, Protein deacetylase HDAC6 (Homo sapiens) (UniProt Q9UBN7); assay: Inhibition of HDAC6 (unknown origin)
T3 sequence (whole entry): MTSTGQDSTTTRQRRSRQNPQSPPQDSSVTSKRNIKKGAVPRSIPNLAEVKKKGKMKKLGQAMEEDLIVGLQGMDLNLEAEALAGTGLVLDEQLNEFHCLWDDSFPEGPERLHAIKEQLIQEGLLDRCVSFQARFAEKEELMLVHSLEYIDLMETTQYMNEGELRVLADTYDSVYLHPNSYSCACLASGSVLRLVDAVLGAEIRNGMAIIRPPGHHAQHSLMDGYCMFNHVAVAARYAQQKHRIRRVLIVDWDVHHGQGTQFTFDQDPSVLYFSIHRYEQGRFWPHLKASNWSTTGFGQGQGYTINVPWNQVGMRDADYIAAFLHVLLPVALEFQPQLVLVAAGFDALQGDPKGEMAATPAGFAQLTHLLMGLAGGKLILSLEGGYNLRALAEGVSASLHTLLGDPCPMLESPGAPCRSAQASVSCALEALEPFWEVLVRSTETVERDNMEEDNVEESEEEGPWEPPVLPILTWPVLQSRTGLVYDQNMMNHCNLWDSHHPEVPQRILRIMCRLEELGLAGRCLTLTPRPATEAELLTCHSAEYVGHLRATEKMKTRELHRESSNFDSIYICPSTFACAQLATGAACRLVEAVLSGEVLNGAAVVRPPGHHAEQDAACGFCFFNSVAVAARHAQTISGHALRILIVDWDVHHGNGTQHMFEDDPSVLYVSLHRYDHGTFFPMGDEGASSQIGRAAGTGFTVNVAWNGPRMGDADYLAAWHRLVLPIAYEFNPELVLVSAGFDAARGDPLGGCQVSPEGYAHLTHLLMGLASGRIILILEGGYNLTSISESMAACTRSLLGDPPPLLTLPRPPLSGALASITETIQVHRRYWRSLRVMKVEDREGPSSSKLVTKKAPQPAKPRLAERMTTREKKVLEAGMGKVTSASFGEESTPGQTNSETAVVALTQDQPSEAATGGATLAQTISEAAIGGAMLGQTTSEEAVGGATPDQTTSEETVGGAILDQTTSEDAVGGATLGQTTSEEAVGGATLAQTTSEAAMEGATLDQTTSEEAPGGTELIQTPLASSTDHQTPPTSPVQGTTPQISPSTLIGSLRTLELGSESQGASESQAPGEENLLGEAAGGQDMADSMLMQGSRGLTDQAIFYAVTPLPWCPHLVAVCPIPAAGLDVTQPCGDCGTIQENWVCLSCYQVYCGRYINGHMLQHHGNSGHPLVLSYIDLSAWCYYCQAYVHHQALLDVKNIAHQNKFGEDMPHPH

[5] = molecular target: Histone deacetylase 5 (Homo sapiens) (UniProt Q9UQL6); assay: Inhibition of HDAC5 (unknown origin)
Histone deacetylase 5 (Homo sapiens), sequence (Q9UQL6 whole entry): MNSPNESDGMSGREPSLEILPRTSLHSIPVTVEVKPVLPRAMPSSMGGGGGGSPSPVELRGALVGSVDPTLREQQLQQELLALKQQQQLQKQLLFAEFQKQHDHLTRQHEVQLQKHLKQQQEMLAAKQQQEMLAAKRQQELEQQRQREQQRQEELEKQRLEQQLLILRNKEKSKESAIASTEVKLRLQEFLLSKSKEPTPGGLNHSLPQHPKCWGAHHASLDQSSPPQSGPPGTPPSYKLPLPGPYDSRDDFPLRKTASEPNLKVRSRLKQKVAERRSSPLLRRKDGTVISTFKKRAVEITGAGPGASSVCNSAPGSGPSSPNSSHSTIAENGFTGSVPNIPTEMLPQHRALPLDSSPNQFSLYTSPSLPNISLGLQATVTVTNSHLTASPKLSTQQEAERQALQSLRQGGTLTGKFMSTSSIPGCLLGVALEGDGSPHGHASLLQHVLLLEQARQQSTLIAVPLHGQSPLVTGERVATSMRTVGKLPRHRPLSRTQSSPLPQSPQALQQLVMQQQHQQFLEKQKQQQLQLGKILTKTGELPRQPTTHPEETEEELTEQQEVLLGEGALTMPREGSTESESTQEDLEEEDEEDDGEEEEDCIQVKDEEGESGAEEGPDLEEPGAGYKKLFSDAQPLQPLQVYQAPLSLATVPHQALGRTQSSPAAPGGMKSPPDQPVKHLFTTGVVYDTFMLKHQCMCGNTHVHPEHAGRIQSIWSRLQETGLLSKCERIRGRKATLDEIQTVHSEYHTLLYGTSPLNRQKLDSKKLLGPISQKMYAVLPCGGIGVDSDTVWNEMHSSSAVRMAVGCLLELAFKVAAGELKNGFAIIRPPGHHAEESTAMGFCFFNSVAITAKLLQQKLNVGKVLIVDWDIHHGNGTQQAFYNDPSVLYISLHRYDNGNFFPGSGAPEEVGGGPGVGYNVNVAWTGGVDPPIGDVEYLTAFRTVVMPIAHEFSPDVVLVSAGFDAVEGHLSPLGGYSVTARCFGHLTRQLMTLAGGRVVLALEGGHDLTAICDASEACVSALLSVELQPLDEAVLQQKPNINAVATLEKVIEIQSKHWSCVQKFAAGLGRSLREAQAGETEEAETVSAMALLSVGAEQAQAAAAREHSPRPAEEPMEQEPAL

[6] = molecular target: Histone deacetylase 2 (Homo sapiens, UniProt Q92769); assay: Inhibition of HDAC2 (unknown origin)
Histone deacetylase 2, sequence (Q92769 whole entry): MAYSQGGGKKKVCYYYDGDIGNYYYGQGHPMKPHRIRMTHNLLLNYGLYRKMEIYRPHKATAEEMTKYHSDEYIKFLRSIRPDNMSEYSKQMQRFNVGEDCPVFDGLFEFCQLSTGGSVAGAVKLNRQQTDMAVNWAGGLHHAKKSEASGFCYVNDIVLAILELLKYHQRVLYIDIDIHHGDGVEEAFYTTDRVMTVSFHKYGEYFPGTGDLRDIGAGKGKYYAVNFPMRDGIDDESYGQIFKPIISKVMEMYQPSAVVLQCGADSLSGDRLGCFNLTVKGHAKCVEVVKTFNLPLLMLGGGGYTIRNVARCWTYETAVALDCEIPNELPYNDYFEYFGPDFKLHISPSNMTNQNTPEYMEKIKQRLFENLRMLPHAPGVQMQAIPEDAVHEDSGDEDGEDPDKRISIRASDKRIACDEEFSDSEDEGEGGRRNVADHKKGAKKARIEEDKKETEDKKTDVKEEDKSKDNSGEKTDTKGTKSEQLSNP

SMILES	inhibition [1]	inhibition [2]	inhibition [3]	inhibition [4]	inhibition [5]	inhibition [6]	IC50 [6]
NC(=O)C1CCCc2c(-c3csc4ccccc34)n[nH]c21 (racemic)	inactive	inactive	48%	inactive	inactive	inactive	
CNC(=O)C1CCCc2c(-c3ccc(Cl)cc3)n[nH]c21 (racemic)	inactive	inactive	< 20%	inactive	inactive	inactive	
NC(=O)C1CCCc2c(-c3ccc(Cl)cc3)n[nH]c21 (racemic)	inactive	inactive		inactive	inactive	inactive	
CC1(C)Cc2c(-c3ccc(Cl)c(Cl)c3)n[nH]c2C(C(N)=O)C1 (racemic)	inactive	inactive	23%	inactive	inactive	inactive	
CCOC(=O)C1CCCc2c(-c3ccc(Cl)c(F)c3)n[nH]c21 (racemic)	inactive	inactive	< 20%	inactive	inactive	inactive	
NC(=O)C1CC(c2ccccc2)Cc2c(-c3ccc(Cl)cc3)n[nH]c21 (mixture of isomers)	inactive	inactive	59%	inactive	inactive	inactive	
NC(=O)C1CCCc2c(-c3ccc(F)cc3)n[nH]c21 (racemic)	inactive	inactive	42%	inactive	inactive	inactive	
NC(=O)C1CCCc2c(-c3cc4cc(Br)ccc4s3)n[nH]c21 (racemic)	inactive	inactive	38%	inactive	inactive	inactive	
CC1(C)Cc2c(-c3cc4ccccc4s3)n[nH]c2C(C(N)=O)C1 (racemic)	inactive	inactive	53%	inactive	inactive	inactive	
CC1(C)Cc2c(-c3ccc(Cl)cc3)n[nH]c2C(C(N)=O)C1 (racemic)	inactive	inactive		inactive	inactive	inactive	
NC(=O)C1CCCCCc2c(-c3ccc(Cl)cc3)n[nH]c21 (racemic)	inactive	inactive	28%	inactive	inactive	inactive	
NC(=O)C1CCCc2c(-c3ccc(Br)cc3)n[nH]c21 (racemic)	inactive	inactive		inactive	inactive	inactive	
NC(=O)C1CCCc2c(-c3cc4ccccc4[nH]3)n[nH]c21 (racemic)	inactive	inactive	46%	inactive	inactive	inactive	
CC1(C)Cc2c(-c3ccc(Br)cc3)n[nH]c2C(C(N)=O)C1 (racemic)	inactive	inactive	56%	inactive	inactive	inactive	
Cn1cc(-c2n[nH]c3c2CCCC3C(N)=O)c2ccccc21 (racemic)	inactive	inactive	< 20%	inactive	inactive	inactive	
NC(=O)C1CCCCc2c(-c3ccc(Cl)cc3)n[nH]c21 (racemic)	inactive	inactive		inactive	inactive	inactive	
NC(=O)C1CCCc2c(-c3cc4ccccc4o3)n[nH]c21 (racemic)	inactive	inactive		inactive	inactive	inactive	
NC(=O)C1CCCc2c(-c3nc4ccccc4s3)n[nH]c21 (racemic)	inactive	inactive		inactive	inactive	inactive	
NC(=O)C1CCCc2c(-c3ccc(Cl)c(Cl)c3)n[nH]c21 (racemic)							> 10 µM
NC(=O)C1CCCc2c(-c3cc(Br)cs3)n[nH]c21 (racemic)	inactive	inactive		inactive	inactive	inactive	
NC(=O)C1CCCc2c(-c3ccc(Cl)c(F)c3)n[nH]c21 (racemic)	inactive	inactive		inactive	inactive	inactive	
Cn1c(-c2n[nH]c3c2CCCC3C(N)=O)cc2ccccc21 (racemic)	inactive	inactive		inactive	inactive	inactive	
Cc1ccc(-c2n[nH]c3c2CCCC3C(N)=O)cc1 (racemic)	inactive	inactive		inactive	inactive	inactive	
NC(=O)C1CCCc2c(-c3cc4ccccc4s3)n[nH]c21 (racemic)	inactive	inactive		inactive	inactive	inactive	
